Data: ChEMBL document CHEMBL3872252, “New bithiazolyl hydrazones: Novel synthesis, characterization and antitubercular evaluation” (Bioorg Med Chem Lett, 2017)

Assays:
[1] = Antitubercular activity against Mycobacterium bovis BCG ATCC 35743 dormant stage measured on day 12 by nitrate reductase based two-fold dilution assay; format: functional, Mycobacterium bovis BCG str. ATCC 35743; settings: Mycobacterium tuberculosis variant bovis BCG, ATCC 35743, 288 h
[2] = Selectivity index, ratio of GI50 for human HCT116 cells to MIC90 for Mycobacterium bovis BCG ATCC 35743 dormant stage; format: toxicity, cell-based, HCT-116; settings: read-out: Selectivity Index
Method in brief: (§1)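 Cytotoxicity was measured on human MCF-7, HCT116 and THP-1 cells by MTT assay, with paclitaxel as reference. The selectivity index is GI50 for the given cell line divided by MIC90 for the given mycobacterial strain and stage.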

[3] = Selectivity index, ratio of GI50 for human HCT116 cells to MIC90 for Mycobacterium bovis BCG ATCC 35743 active stage; format: toxicity, cell-based, HCT-116; settings: read-out: Selectivity Index
Method in brief: (§2)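 Cytotoxicity was measured on human MCF-7, HCT116 and THP-1 cells by MTT assay, with paclitaxel as reference. GI50 is the concentration inhibiting 50% of cell growth. The selectivity index is GI50 for the given cell line divided by MIC90 for the given mycobacterial strain and stage.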

Escherichia coli [4] = experiment: Growth inhibition of Escherichia coli at 30 ug/ml; format: functional; settings: read-out: GI
Bacillus subtilis [5] = experiment: Growth inhibition of Bacillus subtilis at 3 ug/ml; format: functional; settings: read-out: GI
Method in brief: (§3)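 Screened against Gram-negative E. coli and P. aeruginosa and Gram-positive S. aureus and B. subtilis. Compound was tested at 3 µg/ml, and the read-out is percent growth inhibition.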

[6] = Selectivity index, ratio of GI50 for human THP1 cells to MIC90 for Mycobacterium bovis BCG ATCC 35743 active stage; format: toxicity, cell-based, THP-1; settings: read-out: Selectivity Index; method in brief: as §2
[7] = Selectivity index, ratio of GI50 for human THP1 cells to MIC90 for Mycobacterium bovis BCG ATCC 35743 dormant stage; format: toxicity, cell-based, THP-1; settings: read-out: Selectivity Index; method in brief: as §1
Staphylococcus aureus [8] = experiment: Growth inhibition of Staphylococcus aureus at 3 ug/ml; format: functional; settings: read-out: GI; method in brief: as §3
[9] = Antitubercular activity against Mycobacterium bovis BCG ATCC 35743 active stage measured on day 8 by nitrate reductase based two-fold dilution assay; format: functional, Mycobacterium bovis BCG str. ATCC 35743; settings: Mycobacterium tuberculosis variant bovis BCG, ATCC 35743, 192 h
[10] = Selectivity index, ratio of GI50 for human THP1 cells to MIC90 for Mycobacterium tuberculosis H37Ra ATCC 25177 active stage; format: toxicity, cell-based, THP-1; settings: read-out: Selectivity Index; method in brief: as §2
[11] = Cytotoxicity against human THP1 cells by MTT assay; format: toxicity, cell-based, THP-1
[12] = Antitubercular activity against Mycobacterium tuberculosis H37Ra ATCC 25177 dormant stage measured on day 12 by XTT reduction menadione based two-fold dilution assay; format: functional; settings: ATCC 25177, 288 h
Method in brief: (§4)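 M. tuberculosis H37Ra ATCC 25177 was exposed to 0.7–100 μg/mL in two-fold steps (0.7, 1.5, 3.1 … 100). Active stage was read after 8 days and dormant stage after 12 days of incubation. Inhibition was read by XTT reduction menadione assay (XRMA), absorbance 470 nm. MIC90 is the concentration giving ≥90% inhibition (µg/mL).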

[13] = Cytotoxicity against human MCF7 cells by MTT assay; format: toxicity, cell-based
Staphylococcus aureus [14] = experiment: Growth inhibition of Staphylococcus aureus at 30 ug/ml; format: functional; settings: read-out: GI
Bacillus subtilis [15] = experiment: Growth inhibition of Bacillus subtilis at 30 ug/ml; format: functional; settings: read-out: GI
[16] = Antitubercular activity against Mycobacterium tuberculosis H37Ra ATCC 25177 active stage infected in human THP1 cells measured on day 8 by nitrate reductase assay; format: functional, THP-1; settings: ATCC 25177, 192 h
[17] = Selectivity index, ratio of GI50 for human THP1 cells to MIC90 for Mycobacterium tuberculosis H37Ra ATCC 25177 dormant stage; format: toxicity, cell-based, THP-1; settings: read-out: Selectivity Index; method in brief: as §1
Escherichia coli [18] = experiment: Growth inhibition of Escherichia coli at 3 ug/ml; format: functional; settings: read-out: GI; method in brief: as §3
Staphylococcus aureus [19] = experiment: Growth inhibition of Staphylococcus aureus at 10 ug/ml; format: functional; settings: read-out: GI
Pseudomonas aeruginosa [20] = experiment: Growth inhibition of Pseudomonas aeruginosa at 3 ug/ml; format: functional; settings: read-out: GI; method in brief: as §3
Escherichia coli [21] = experiment: Growth inhibition of Escherichia coli at 10 ug/ml; format: functional; settings: read-out: GI
[22] = Antitubercular activity against Mycobacterium tuberculosis H37Ra ATCC 25177 active stage measured on day 8 by XTT reduction menadione based two-fold dilution assay; format: functional; settings: ATCC 25177, 192 h; method in brief: as §4
[23] = Selectivity index, ratio of GI50 for human HCT116 cells to MIC90 for Mycobacterium tuberculosis H37Ra ATCC 25177 dormant stage; format: toxicity, cell-based, HCT-116; settings: read-out: Selectivity Index; method in brief: as §1
Bacillus subtilis [24] = experiment: Growth inhibition of Bacillus subtilis at 10 ug/ml; format: functional; settings: read-out: GI
[25] = Selectivity index, ratio of GI50 for human MCF7 cells to MIC90 for Mycobacterium bovis BCG ATCC 35743 dormant stage; format: toxicity, cell-based; settings: read-out: Selectivity Index; method in brief: as §1
Pseudomonas aeruginosa [26] = experiment: Growth inhibition of Pseudomonas aeruginosa at 10 ug/ml; format: functional; settings: read-out: GI
[27] = Cytotoxicity against human HCT116 cells by MTT assay; format: toxicity, cell-based, HCT-116
[28] = Selectivity index, ratio of GI50 for human MCF7 cells to MIC90 for Mycobacterium tuberculosis H37Ra ATCC 25177 dormant stage; format: toxicity, cell-based; settings: read-out: Selectivity Index; method in brief: as §1
[29] = Antitubercular activity against Mycobacterium tuberculosis H37Ra ATCC 25177 dormant stage infected in human THP1 cells measured on day 12 by nitrate reductase assay; format: functional, THP-1; settings: ATCC 25177, 288 h
Pseudomonas aeruginosa [30] = experiment: Growth inhibition of Pseudomonas aeruginosa at 30 ug/ml; format: functional; settings: read-out: GI
[31] = Selectivity index, ratio of GI50 for human MCF7 cells to MIC90 for Mycobacterium bovis BCG ATCC 35743 active stage; format: toxicity, cell-based; settings: read-out: Selectivity Index; method in brief: as §2
[32] = Selectivity index, ratio of GI50 for human MCF7 cells to MIC90 for Mycobacterium tuberculosis H37Ra ATCC 25177 active stage; format: toxicity, cell-based; settings: read-out: Selectivity Index; method in brief: as §2
[33] = Selectivity index, ratio of GI50 for human HCT116 cells to MIC90 for Mycobacterium tuberculosis H37Ra ATCC 25177 active stage; format: toxicity, cell-based, HCT-116; settings: read-out: Selectivity Index; method in brief: as §2

With C/C(=N\Nc1nc(-c2ccc(F)cc2)cs1)c1sc(-c2ccccc2)nc1C the IC50 [1] was over 100 µg/mL, the MIC90 [1] was over 100 µg/mL and the selectivity ratio [2] was 1. For the same compound, the selectivity ratio [3] was 1, the inhibition of growth at 30 µg/mL (Escherichia coli [4]) was 74.7% and the inhibition of growth at 3 µg/mL (Bacillus subtilis [5]) was 68.5%. For the same compound, the selectivity ratio [6] was 1, the selectivity ratio [7] was 1 and the inhibition of growth at 3 µg/mL (Staphylococcus aureus [8]) was 70.7%. The IC50 [9] was over 100 µg/mL, the MIC90 [9] was over 100 µg/mL and the selectivity ratio [10] was 1. It also gave a GI50 ([11]; THP1 cells) of over 100 µg/mL, a GI90 ([11]; thp-1) of over 100 µg/mL and an IC50 [12] of over 100 µg/mL. For the same compound, the MIC90 [12] was over 100 µg/mL, the GI50 ([13]; MCF7 cells) was over 100 µg/mL and the GI90 ([13]; mcf7) was over 100 µg/mL. It also gave an inhibition of growth at 30 µg/mL (Staphylococcus aureus [14]) of 73.2%, an inhibition of growth at 30 µg/mL (Bacillus subtilis [15]) of 71.1% and an MIC90 [16] of over 100 µg/mL. For the same compound, the selectivity ratio [17] was 1, the inhibition of growth at 3 µg/mL (Escherichia coli [18]) was 72.5% and the inhibition of growth at 10 µg/mL (Staphylococcus aureus [19]) was 72.5%. The inhibition of growth at 3 µg/mL (Pseudomonas aeruginosa [20]) was 71.5%, the inhibition of growth at 10 µg/mL (Escherichia coli [21]) was 74% and the IC50 [22] was over 100 µg/mL. It also gave an MIC90 [22] of over 100 µg/mL, a selectivity ratio [23] of 1 and an inhibition of growth at 10 µg/mL (Bacillus subtilis [24]) of 70.2%. It also gave a selectivity ratio [25] of 1, an inhibition of growth at 10 µg/mL (Pseudomonas aeruginosa [26]) of 73.2% and a GI50 ([27]; HCT116 cells) of over 100 µg/mL. The GI90 ([27]; hct-116) was over 100 µg/mL, the selectivity ratio [28] was 1 and the MIC90 [29] was over 100 µg/mL. It also gave an inhibition of growth at 30 µg/mL (Pseudomonas aeruginosa [30]) of 74%, a selectivity ratio [31] of 1 and a selectivity ratio [32] of 1. It also gave a selectivity ratio [33] of 1.
